This is an account of results in ChEMBL document CHEMBL1139420, “Antibacterial profile against drug-resistant Staphylococcus epidermidis clinical strain and structure-activity relationship studies of 1H-pyrazolo[3,4-b]pyridine and thieno[2,3-b]pyridine derivatives” (Bioorg Med Chem, 2008).

One data set concerns Serratia marcescens. Description: Antibacterial activity against drug-resistant Serratia marcescens clinical isolate assessed as inhibition zone diameter after 24 hrs by antibacterial susceptibility test. Format: functional, organism-based.
Data set [1] is described as follows: Cytotoxicity against human PBMC assessed as cell viability at 700 uM after 3 to 5 days by XTT method. Format: cell-based. The settings on record: PBMC (peripheral blood mononuclear cells), read-out: Activity. The method, boiled down:
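Human PBMCs from healthy donors isolated by density gradient from buffy coats, kept in RPMI 1640 with 10% heat-inactivated FBS, penicillin, streptomycin, 2 mM glutamine, 10 mM Hepes; stimulated 2–3 days with 5 µg/mL PHA, then kept with 5 U/mL IL-2. Compound at 700 µM, 5% CO2, 37 °C; XTT added, OD 450 nm after 2 h; duplicate, at least three times.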
In general terms: Tetrazolium dyes change colour on reduction, which living cells bring about.

The next data set has as its system Pseudomonas aeruginosa. Briefly: Antibacterial activity against drug-resistant Pseudomonas aeruginosa clinical isolate assessed as inhibition zone diameter after 24 hrs by antibacterial susceptibility test. Format: functional, organism-based.
In another data set the test system is Proteus mirabilis. Description: Antibacterial activity against drug-resistant Proteus mirabilis clinical isolate assessed as inhibition zone diameter after 24 hrs by antibacterial susceptibility test. In kind it is functional, organism-based.
Data set [2] relates to Acinetobacter calcoaceticus. Briefly: Antibacterial activity against drug-resistant Acinetobacter calcoaceticus clinical isolate assessed as inhibition zone diameter after 24 hrs by antibacterial susceptibility test. Format: functional, organism-based.
A further data set relates to Enterobacter cloacae. Briefly: Antibacterial activity against drug-resistant Enterobacter cloacae clinical isolate assessed as inhibition zone diameter after 24 hrs by antibacterial susceptibility test. In kind it is functional, organism-based.
For the next data set, the system named is Enterococcus faecalis. Briefly: Antibacterial activity against drug-resistant Enterococcus faecalis clinical isolate assessed as inhibition zone diameter after 24 hrs by antibacterial susceptibility test. Format: functional, organism-based.
In a further data set the test system is Escherichia coli. Description: Antibacterial activity against drug-resistant Escherichia coli clinical isolate assessed as inhibition zone diameter after 24 hrs by antibacterial susceptibility test. Format: functional, organism-based.
The test system of another data set is Klebsiella pneumoniae. Briefly: Antibacterial activity against drug-resistant Klebsiella pneumoniae clinical isolate assessed as inhibition zone diameter after 24 hrs by antibacterial susceptibility test. Format: functional, organism-based.
The test system of data set [3] is Staphylococcus epidermidis. Description: Antibacterial activity against drug-resistant Staphylococcus epidermidis clinical isolate assessed as inhibition zone diameter after 24 hrs by antibacterial susceptibility test. Format: functional.

Activity calls are given as the source filed them. No cut-off for these calls is given here.

In the case of `O=C(O)c1cnc2sccc2c1Nc1cccc(Cl)c1`, the result (with Serratia marcescens; with Pseudomonas aeruginosa; with Proteus mirabilis; in data set [2]; with Enterobacter cloacae; with Enterococcus faecalis) was inactive. In addition, the result in the data set on Escherichia coli and with Klebsiella pneumoniae was inactive. The viability at 700 µM in data set [1] was determined as 100%. The “inhibition zone (IZ)” value in data set [3] came to 0 mm.

For `O=C(O)c1cnc2sccc2c1Nc1ccc([N+](=O)[O-])cc1`, the outcome (in the data set with Serratia marcescens; in the data set on Pseudomonas aeruginosa; with Proteus mirabilis; in [2]; with Enterobacter cloacae; with Enterococcus faecalis) was inactive. Besides, the result with Escherichia coli and with Klebsiella pneumoniae was inactive. In data set [1], the viability at 700 µM worked out at 100%. The “inhibition zone (IZ)” value in data set [3] was found to be 0 mm.

On to `O=C(O)c1cnc2c(cnn2-c2ccccc2)c1Nc1cccc([N+](=O)[O-])c1`, for which the result (in the data set on Serratia marcescens; with Pseudomonas aeruginosa; with Proteus mirabilis; in [2]; in the data set on Enterobacter cloacae; with Enterococcus faecalis) was inactive. Further, the result in the data set with Escherichia coli and with Klebsiella pneumoniae was inactive. The viability at 700 µM in data set [1] is 100%. In addition, the “inhibition zone (IZ)” value in [3] amounted to 12 mm.

Turning to `Cc1ccc(Nc2c(C(=O)O)cnc3c2cnn3-c2ccccc2)cc1`, the outcome (with Serratia marcescens; in the data set with Pseudomonas aeruginosa; in the data set with Proteus mirabilis; in data set [2]; in the data set with Enterobacter cloacae; in the data set on Enterococcus faecalis) was inactive. Also, the result in the data set on Escherichia coli and in the data set on Klebsiella pneumoniae was inactive. Besides, the viability at 700 µM in [1] came to 100%. For the same compound, in data set [3], the “inhibition zone (IZ)” value came out at 0 mm.

In the case of `COc1ccc(Nc2c(C(=O)O)cnc3sccc23)cc1`, the result (in the data set with Serratia marcescens; in the data set with Pseudomonas aeruginosa; with Proteus mirabilis; in [2]; in the data set on Enterobacter cloacae; in the data set with Enterococcus faecalis) was inactive. Besides, the result in the data set on Escherichia coli and with Klebsiella pneumoniae was inactive. In addition, in [1], the viability at 700 µM worked out at 100%. Moreover, in data set [3], the “inhibition zone (IZ)” value is given as 0 mm.

Turning to `O=C(O)c1cnc2c(cnn2-c2ccccc2)c1Nc1ccc(Cl)cc1`, the result (in the data set with Serratia marcescens; in the data set on Pseudomonas aeruginosa; with Proteus mirabilis; in data set [2]; with Enterobacter cloacae; in the data set with Enterococcus faecalis) was inactive. For the same compound, the result in the data set with Escherichia coli and with Klebsiella pneumoniae was inactive. In [1], the viability at 700 µM worked out at 100%. Moreover, the “inhibition zone (IZ)” value in [3] is listed as 0 mm.

As to `O=C(O)c1cnc2sccc2c1Nc1ccc(Br)cc1`, the result (with Serratia marcescens; in the data set on Pseudomonas aeruginosa; with Proteus mirabilis; in data set [2]; in the data set with Enterobacter cloacae; in the data set on Enterococcus faecalis) was inactive. Further, the result with Escherichia coli and with Klebsiella pneumoniae was inactive. Besides, the viability at 700 µM in data set [1] was 100%. The “inhibition zone (IZ)” value in [3] is given as 0 mm.

On to `CN[C@H](CC(C)C)C(=O)N[C@H]1C(=O)N[C@@H](CC(N)=O)C(=O)N[C@H]2C(=O)N[C@H]3C(=O)N[C@H](C(=O)N[C@H](C(=O)O)c4cc(O)cc(O)c4-c4cc3ccc4O)[C@H](O)c3ccc(c(Cl)c3)Oc3cc2cc(c3O[C@@H]2O[C@H](CO)[C@@H](O)[C@H](O)[C@H]2O[C@H]2C[C@](C)(N)[C@H](O)[C@H](C)O2)Oc2ccc(cc2Cl)[C@H]1O` [VANCOMYCIN], for which the “inhibition zone (IZ)” value in [3] came to 15 mm.

Turning to `O=C(O)c1cnc2c(cnn2-c2ccccc2)c1Nc1ccccc1`, the outcome (in the data set with Serratia marcescens; in the data set on Pseudomonas aeruginosa; with Proteus mirabilis; in [2]; in the data set with Enterobacter cloacae; in the data set with Enterococcus faecalis) was inactive. Besides, the result in the data set on Escherichia coli and in the data set with Klebsiella pneumoniae was inactive. The viability at 700 µM in data set [1] is 91%. Further, the “inhibition zone (IZ)” value in [3] is reported as 0 mm.

Regarding `O=C(O)c1cnc2sccc2c1Nc1ccccc1`, the result (in the data set on Serratia marcescens; with Pseudomonas aeruginosa; in the data set on Proteus mirabilis; in [2]; with Enterobacter cloacae; with Enterococcus faecalis) was inactive. In addition, the result in the data set with Escherichia coli and in the data set on Klebsiella pneumoniae was inactive. Besides, the viability at 700 µM in data set [1] came out at 100%. In addition, in data set [3], the “inhibition zone (IZ)” value came out at 0 mm.

Turning to `O=C(O)c1cnc2c(cnn2-c2ccccc2)c1Nc1ccc(Br)cc1`, the outcome (with Serratia marcescens; with Pseudomonas aeruginosa; in the data set on Proteus mirabilis; in data set [2]; in the data set on Enterobacter cloacae; in the data set on Enterococcus faecalis) was inactive. For the same compound, the outcome in the data set on Escherichia coli and in the data set on Klebsiella pneumoniae was inactive. In addition, in data set [1], the viability at 700 µM is 92%. For the same compound, the “inhibition zone (IZ)” value in [3] is given as 10 mm.

As to `O=C(O)c1cnc2sccc2c1Nc1cccc(F)c1`, the result (in the data set with Serratia marcescens; in the data set on Pseudomonas aeruginosa; in the data set on Proteus mirabilis; in [2]; in the data set with Enterobacter cloacae; in the data set with Enterococcus faecalis) was inactive. Further, the outcome in the data set on Escherichia coli and in the data set on Klebsiella pneumoniae was inactive. In addition, in data set [1], the viability at 700 µM worked out at 100%. Also, the “inhibition zone (IZ)” value in data set [3] came out at 0 mm.

As for `COc1ccc(Nc2c(C(=O)O)cnc3c2cnn3-c2ccccc2)cc1`, the result (in the data set on Serratia marcescens; in the data set with Pseudomonas aeruginosa; in the data set with Proteus mirabilis; in [2]; in the data set on Enterobacter cloacae; in the data set on Enterococcus faecalis) was inactive. For the same compound, the outcome with Escherichia coli and in the data set on Klebsiella pneumoniae was inactive. Also, the viability at 700 µM in [1] came out at 100%. Also, in data set [3], the “inhibition zone (IZ)” value is listed as 0 mm.

As to `O=C(O)c1cnc2sccc2c1Nc1cccc(Br)c1`, the result (in the data set on Serratia marcescens; in the data set with Pseudomonas aeruginosa; in the data set with Proteus mirabilis; in [2]; with Enterobacter cloacae; with Enterococcus faecalis) was inactive. For the same compound, the result with Escherichia coli and in the data set on Klebsiella pneumoniae was inactive. The viability at 700 µM in [1] amounted to 100%. Moreover, the “inhibition zone (IZ)” value in data set [3] is reported as 0 mm.

In the case of `Cc1cccc(Nc2c(C(=O)O)cnc3sccc23)c1`, the result (in the data set with Serratia marcescens; with Pseudomonas aeruginosa; with Proteus mirabilis; in data set [2]; in the data set on Enterobacter cloacae; in the data set with Enterococcus faecalis) was inactive. Moreover, the result in the data set on Escherichia coli and in the data set with Klebsiella pneumoniae was inactive. The viability at 700 µM in data set [1] was found to be 100%. Also, in data set [3], the “inhibition zone (IZ)” value is given as 0 mm.

With `O=C(O)c1cnc2sccc2c1Nc1ccc(F)cc1`, the outcome (in the data set on Serratia marcescens; with Pseudomonas aeruginosa; in the data set with Proteus mirabilis; in data set [2]; with Enterobacter cloacae; in the data set on Enterococcus faecalis) was inactive. Also, the outcome in the data set on Escherichia coli and with Klebsiella pneumoniae was inactive. In addition, the viability at 700 µM in data set [1] is 100%. The “inhibition zone (IZ)” value in data set [3] is given as 0 mm.

Consider `O=C(O)c1cnc2sccc2c1Nc1cccc([N+](=O)[O-])c1`, for which the result (with Serratia marcescens; in the data set on Pseudomonas aeruginosa; in the data set with Proteus mirabilis; in data set [2]; with Enterobacter cloacae; in the data set with Enterococcus faecalis) was inactive. In addition, the result in the data set with Escherichia coli and in the data set on Klebsiella pneumoniae was inactive. The viability at 700 µM in data set [1] was 100%. Further, the “inhibition zone (IZ)” value in data set [3] worked out at 0 mm.
